# Source: ChEMBL document CHEMBL1221219, “Selective blockade of 2-arachidonoylglycerol hydrolysis produces cannabinoid behavioral effects” (Nat Chem Biol, 2009)
# Calls of active or inactive are those of the source. The calls are words filed in the database; no cut-off is given here.
# How the values were obtained:
# Mus musculus [1] = experiment: Inhibition of PNPLA8 in C57B1/6J mouse brain membrane at 16 mg/kg, ip after 4 hrs by competitive activity-based protein profiling-MudPIT method; type: functional, organism-based; parameters: dose 16 mg/kg
# Method in brief: (§1)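 After i.p. dosing in 4:1 PEG300:Tween80, male C57Bl/6J mice were killed at 4 h. Brain membrane proteomes from treated and vehicle mice were labelled with FP-biotin. Labelled proteins were enriched on avidin, digested on-bead with trypsin and analysed by multidimensional LC-MS. Proteins were identified by SEQUEST, and dosed samples were compared with vehicle.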
# Mus musculus [2] = experiment: Induction of hypothermia in CB1 receptor deficient C57B1/6J mouse at 16 mg/kg, ip; type: functional, organism-based; parameters: dose 16 mg/kg
# Method in brief: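 Male C57Bl/6J mice, 6-8 weeks, 20-26 g, given 16 mg kg^-1 i.p. in 4:1 v/v PEG300:Tween80 at 4 μl g^-1; vehicle controls received PEG300:Tween80 alone. Cannabinoid effects were scored in the tetrad test.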
# Mus musculus [3] = experiment: Antinociceptive activity against formalin-induced pain in C57B1/6J mouse assessed as paw lifting or licking during early phase (0 to 10 mins) at 40 m/kg, po administered 2 hrs before formalin challenge pretreated with rimonabant; type: functional, organism-based
# Mus musculus [4] = experiment: Inhibition of JZL184 induced immobility in C57B1/6J mouse at 16 mg/kg, ip; type: functional, organism-based; parameters: dose 16 mg/kg
# Mus musculus [5] = experiment: Visceral analgesic activity against C57B1/6J mouse assessed as inhibition of acetic acid-induced writhing response for 20 mins at 16 mg/kg, ip pretreated 2 hr before acetic acid challenge; type: functional, organism-based; parameters: dose 16 mg/kg
# Method in brief: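 Male C57Bl/6J mice (6-8 weeks) dosed 16 mg kg^-1 i.p. in 4:1 v/v PEG300:Tween80, with vehicle controls. Assessed in the tetrad test for cannabinoid effects or in the acetic acid-induced abdominal stretching assay.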
# Mus musculus [6] = experiment: Antinociceptive activity against formalin-induced pain in C57B1/6J mouse assessed as paw lifting or licking during late phase (20-40 mins) at 40 m/kg, po administered 2 hrs before formalin challenge; type: functional, organism-based
# Mus musculus [7] = experiment: Inhibition of FAAH in C57B1/6J mouse brain membrane at 10 mg/kg, ip by competitive activity-based protein profiling method; type: functional, organism-based; parameters: dose 10 mg/kg
# Mus musculus [8] = experiment: Change in N-acylethanolamine level in C57B1/6J mouse brain at 16 mg/kg, ip by LC-MS; type: functional, organism-based; parameters: dose 16 mg/kg
# Method in brief: (§2)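 Mice received 16 mg kg^-1 i.p. in 4:1 PEG300:Tween80 and were killed at 0.5, 1, 2, 4, 8 and 24 h. Brain lipids, including N-acylethanolamines, MAGs, free fatty acids and arachidonic acid, were measured by LC-MS.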
# Mus musculus [9] = experiment: Change in arachidonic acid levels in intraperitoneally dosed C57B1/6J mouse brain by LC-MS; type: functional, organism-based
# Method in brief: (§3)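 Male C57Bl/6J mice given 4, 8, 16 or 40 mg kg^-1 i.p. in 4:1 PEG300:Tween80 at 4 μl g^-1, or vehicle, and killed after 4 h. Whole-brain lipids were quantified by LC-MS.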
# Mus musculus [10] = experiment: Inhibition of MAGL in orally dosed C57B1/6J mouse brain membrane after 4 hrs; type: functional, organism-based
# Method in brief: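 Oral dosing used male C57Bl/6J mice (6-8 weeks) given inhibitor in PEG300 vehicle at 4 ul g^-1, handled as for i.p. dosing. Brains were taken 4 h later for analysis of brain membrane hydrolase activity.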
# Mus musculus [11] = experiment: Inhibition of GPID in C57B1/6J mouse brain membrane at 16 mg/kg, ip after 4 hrs by competitive activity-based protein profiling-MudPIT method; type: functional, organism-based; parameters: dose 16 mg/kg; method in brief: as §1
# Mus musculus [12] = experiment: Inhibition of FAAH in C57B1/6J mouse brain membrane at 16 mg/kg, ip after 4 hrs by competitive activity-based protein profiling-MudPIT method; type: functional, organism-based; parameters: dose 16 mg/kg; method in brief: as §1
# Mus musculus [13] = experiment: Inhibition of CTHA in C57B1/6J mouse brain membrane at 16 mg/kg, ip after 4 hrs by competitive activity-based protein profiling-MudPIT method; type: functional, organism-based; parameters: dose 16 mg/kg
# Method in brief: (§4)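 Mice were dosed 16 mg kg^-1 i.p. or vehicle and killed at 4 h. Brain membrane proteomes were labelled with FP-biotin, avidin-enriched, trypsin-digested on bead, analysed by multidimensional LC-MS and identified by SEQUEST.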
# Mus musculus [14] = experiment: Inhibition of PPME1 in C57B1/6J mouse brain membrane at 16 mg/kg, ip after 4 hrs by competitive activity-based protein profiling-MudPIT method; type: functional, organism-based; parameters: dose 16 mg/kg; method in brief: as §1
# Mus musculus [15] = experiment: Inhibition of FAAH in C57B1/6J mouse brain membrane at 16 mg/kg, ip after 0.5-24 hrs by competitive activity-based protein profiling method; type: functional; conditions: route intraperitoneal
# Method in brief: (§5)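 Male C57Bl/6J mice (6-8 weeks, 20-26 g) given inhibitor i.p. in 4:1 v/v PEG300:Tween80 at 4 ul g^-1 (4-40 mg kg^-1); vehicle controls. Brain membrane proteomes (1 mg ml^-1 in PBS) labelled with FP-rhodamine (2 μM) for 30 min at room temperature. Readout by SDS-PAGE and in-gel fluorescence scanning, compared with vehicle.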
# Mus musculus [16] = experiment: Inhibition of FAAH in C57B1/6J mouse brain membrane at 4 mg/kg, ip after 4 hrs by competitive activity-based protein profiling method relative to control; type: functional; conditions: route intraperitoneal; method in brief: as §5
# Mus musculus [17] = experiment: Inhibition of […] in C57B1/6J mouse brain membrane assessed as residual 2-AG hydrolysis activity at 16 mg/kg, ip after 4 hrs relative to control; type: functional; conditions: route intraperitoneal
# Method in brief: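 Brain membranes from mice given 4-40 mg kg^-1 i.p. for 4 h were assayed for 2-AG hydrolysis by LC-MS substrate assay. Activity is expressed relative to vehicle control.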
# Mus musculus [18] = experiment: Decrease in arachidonic acid levels in C57B1/6J mouse brain at 16 mg/kg, ip by LC-MS; type: functional, organism-based; parameters: dose 16 mg/kg; method in brief: as §2
# Mus musculus [19] = experiment: Inhibition of MAGL in intraperitoneally dosed C57B1/6J mouse brain membrane assessed as increase in 2-AG level after 4 hrs relative to control; type: functional, organism-based
# Method in brief: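 Male C57Bl/6J mice dosed i.p. in 4:1 v/v PEG300:Tween80, with vehicle controls; killed at set times (0.5-24 h, or 4 h). Brain membrane 2-AG hydrolysis measured by LC-MS substrate assay, and brain 2-AG measured by lipid LC-MS, relative to vehicle.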
# Mus musculus [20] = experiment: Inhibition of 2210412D01 gene in C57B1/6J mouse brain membrane at 16 mg/kg, ip after 4 hrs by competitive activity-based protein profiling-MudPIT method; type: functional, organism-based; parameters: dose 16 mg/kg; method in brief: as §4
# Mus musculus [21] = experiment: Change in oleic acid in intraperitoneally dosed C57B1/6J mouse brain by LC-MS; type: functional, organism-based; method in brief: as §3
# Mus musculus [22] = experiment: Change in monoacylglycerol level in C57B1/6J mouse brain at 16 mg/kg, ip by LC-MS; type: functional, organism-based; parameters: dose 16 mg/kg; method in brief: as §2
structure (smiles),measurement,setting,value
O=C(Oc1ccc([N+](=O)[O-])cc1)N1CCC(C(O)(c2ccc3c(c2)OCO3)c2ccc3c(c2)OCO3)CC1,inhibition,Mus musculus [1],inactive
same,Activity,Mus musculus [2],inactive
same,Activity,Mus musculus [3],inactive
same,inhibition,Mus musculus [4],Active
same,Activity,Mus musculus [5],Active
same,Activity,Mus musculus [6],Active
same,inhibition,Mus musculus [7],Active
same,Activity,Mus musculus [8],inactive
same,Activity,Mus musculus [9],inactive
same,inhibition,Mus musculus [10],Active
same,inhibition,Mus musculus [11],inactive
same,inhibition,Mus musculus [12],inactive
same,inhibition,Mus musculus [13],inactive
same,inhibition,Mus musculus [14],inactive
same,inhibition in vivo at 16 mg/kg,Mus musculus [15],70%
same,inhibition in vivo at 4 mg/kg,Mus musculus [16],< 20%
same,Activity,Mus musculus [17],35%
same,Activity,Mus musculus [18],Active
same,inhibition,Mus musculus [19],Dose-dependent effect
same,inhibition,Mus musculus [20],inactive
same,Activity,Mus musculus [21],inactive
same,Activity,Mus musculus [22],inactive
